This note sets out measurements from PubChem BioAssay.

Assay [1] in a line: Her2 expression decrease, cell viability multiplex – SKBR3 breast tumor cells, AlphaScreen, ATP viability, primary screen (AID 461).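 On Her2 level: lower value means less Her2 protein in the cells.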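 On viability: percent of carrier control wells set as 100% viability.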 The conditions noted are these: SKBR3 Her2 protein level, 18-24 h, measured here: SKBR3 viability, ATP luminescence, at 10 µM. (In general: Bead proximity is the source of the signal in Alpha formats.)
The target in assay [2] is Receptor tyrosine-protein kinase erbB-2 (Homo sapiens) (UniProt P04626). Described as above. The conditions noted are these: 18-24 h, at 10 µM, stronger effect = lower value.
Chain of Receptor tyrosine-protein kinase erbB-2 (Homo sapiens) (P04626 whole entry, looked up): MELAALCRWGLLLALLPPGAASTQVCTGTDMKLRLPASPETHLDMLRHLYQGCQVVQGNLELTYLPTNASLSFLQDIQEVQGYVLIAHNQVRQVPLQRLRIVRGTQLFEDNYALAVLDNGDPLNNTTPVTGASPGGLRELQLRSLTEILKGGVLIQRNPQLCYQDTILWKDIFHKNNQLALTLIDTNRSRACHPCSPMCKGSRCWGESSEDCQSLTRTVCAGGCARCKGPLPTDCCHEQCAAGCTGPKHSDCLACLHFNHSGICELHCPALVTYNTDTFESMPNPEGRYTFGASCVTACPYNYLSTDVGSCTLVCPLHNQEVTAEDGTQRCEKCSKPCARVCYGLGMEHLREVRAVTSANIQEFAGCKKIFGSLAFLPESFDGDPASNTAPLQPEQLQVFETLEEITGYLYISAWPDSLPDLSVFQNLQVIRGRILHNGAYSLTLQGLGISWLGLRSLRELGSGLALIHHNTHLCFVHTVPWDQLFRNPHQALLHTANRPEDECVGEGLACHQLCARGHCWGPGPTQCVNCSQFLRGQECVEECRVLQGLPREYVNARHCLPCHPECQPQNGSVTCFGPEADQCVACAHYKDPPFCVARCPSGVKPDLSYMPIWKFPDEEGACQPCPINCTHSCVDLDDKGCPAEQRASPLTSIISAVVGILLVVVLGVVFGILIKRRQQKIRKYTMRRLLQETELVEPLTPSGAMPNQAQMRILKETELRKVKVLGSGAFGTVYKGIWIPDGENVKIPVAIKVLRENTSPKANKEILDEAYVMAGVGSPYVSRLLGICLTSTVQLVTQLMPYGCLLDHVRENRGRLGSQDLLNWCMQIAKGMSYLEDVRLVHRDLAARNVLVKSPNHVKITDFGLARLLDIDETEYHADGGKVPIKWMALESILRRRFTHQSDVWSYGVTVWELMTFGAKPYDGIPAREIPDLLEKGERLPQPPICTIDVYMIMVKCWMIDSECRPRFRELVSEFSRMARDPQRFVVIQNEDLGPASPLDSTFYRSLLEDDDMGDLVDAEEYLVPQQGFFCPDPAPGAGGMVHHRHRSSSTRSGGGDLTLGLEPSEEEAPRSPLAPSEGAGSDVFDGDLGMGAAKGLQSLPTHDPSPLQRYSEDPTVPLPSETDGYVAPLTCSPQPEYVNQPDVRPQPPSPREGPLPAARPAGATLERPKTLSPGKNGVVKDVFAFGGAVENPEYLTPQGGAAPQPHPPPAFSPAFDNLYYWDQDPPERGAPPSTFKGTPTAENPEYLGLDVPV
Assay [3] in a line: reduced viability of SK-BR-3 breast cancer cells – cell-based, 24 h, human, pilot screen (AID 572;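 active means viability at or below 10% of carrier control in both of two separate runs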;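 further: compound exposure lasted between 18 and 24 h rather than exactly 24 h; 100% = carrier-treated control wells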). To be noted: SK-BR-3 viability, CellTiter-Glo luminescence, at 10 µM, stronger effect = lower value.
Assay [4] is described as follows: HUVEC growth inhibition – cell-based, human, primary screen (AID 575;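 active means viability at or below 30% in both replicate assays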;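 further: 100% = median of untreated cell wells with 0.1% DMSO on each plate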). The conditions noted are these: HUVEC proliferation, CellTiter-Glo luminescence, 72 h; at 10 µM; stronger effect = lower value. In a few lines:
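Test system – primary HUVEC, no more than 12 passages · Dosing – one dose, 10 µM final, 0.1% DMSO · Times – 72 h treatment at 37 °C · Measured by – ATP-based CellTiter-Glo luminescent read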
A general note: In ATP-based viability assays light output follows the ATP content of the culture.

Assay [5] can be described thus: H69AR cell proliferation blockers – human, duplicate replicates, primary screen (AID 580;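 active means viability at or under a set limit in both replicates, limit being median viability minus 3 SD, cut at about 48% in these data, passing the limit was not always enough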;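 further: 100% = mean luminescence of untreated wells and 0% = no signal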). To be noted: H69AR lung tumor cells viability, ATP luminescence, 72 h; at 10 µM; stronger effect = lower value.
Assay [6] in a line: MRP1 drug-resistance reversers in H69AR cells – cell-based, doxorubicin co-treatment, pilot screen (AID 601;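 active means viability loss from added drug above about 55%, and viability with drug at most 40%, in both replicates, limit read from the data, passing the limit was not always enough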). To be noted: CellTiter-Glo, 72 h, at 10 µM; for differential viability (reversal): stronger effect = higher value.
The nature of assay [7]: yeast transport mutant growth inhibition pilot in 384-well plates, post-Golgi transport modulator project (AID 636; in the data active means inhibition above about 31%). To be noted: absorbance 615 nm, about 18 h, stronger effect = higher value.
A short description of assay [8]: growth suppression of yeast trafficking mutant, preliminary HTS, modulators of trafficking downstream of Golgi apparatus project, 1536-format plate, OD 615 nm (AID 637; in the data active means inhibition above about 30%). To be noted: yeast transport mutant growth, absorbance 615 nm, 18 h; stronger effect = higher value.
[9] abbreviates: H69AR cells + 2 uM doxorubicin, measured here: viability with 2 uM doxorubicin, stronger effect = lower value.
Where [10] appears, read: H69AR cells, compound alone cytotoxicity.

Activity calls are given as the source filed them.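 How the source made its calls, unless noted: active means Her2 level under about 52% in both replicate screens, with viability over 70% of control (limit read from the data); inconclusive means Her2 under the limit in one screen only, or viability under 70%; inactive means Her2 level above the set limit.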

Turning to `O=c1cc(-c2ccc(Cl)cc2)[nH][nH]1`, the viability – broadly, a read-out of living cells in per cent, often relative to untreated cells – is 108% in assay [1]; 108% (inactive) in assay [3]; 93.5% (inactive) in assay [4]; 91.6% (inactive) in assay [5]; 85.9% in assay [6] (setting [9]); 91.6% in assay [6] (setting [10]). Also, the Her2 level in assay [2] was 84% (inactive). The differential viability (reversal) in assay [6] (H69AR cells + 2 uM doxorubicin) was 5.75% (inactive). In addition, the results for the inhibition in assay [7] and in assay [8] were -7.84% (inactive) and 1% (inactive), respectively.

As for `COc1ccc2cc(C(=O)NCc3ccco3)c(=Nc3ccc(C(=O)O)cc3)oc2c1`, the viability is 68% in assay [1]; 68% (inactive) in assay [3]; 77.4% (inactive) in assay [4]; 55% (inactive) in assay [5]; 69.1% in assay [6] (setting [9]); 55% in assay [6] (setting [10]). Moreover, the Her2 level in assay [2] is 83% (inactive). For the same molecule, the differential viability (reversal) in assay [6] (H69AR cells + 2 uM doxorubicin) is -14.1% (inactive). The inhibition (as a rule, the change of the read-out against control, counted positive when it falls) in assay [7] was -5% (inactive); in assay [8], -1% (inactive).

In the case of `COc1ccccc1N1CCN(CCCNC(=O)Nc2ccccc2)CC1`, the viability in assay [1] is 129%; in assay [3], 129% (inactive); in assay [4], 84.5% (inactive); in assay [5], 90.3% (inactive); in assay [6] (setting [9]), 91.8%; in assay [6] (setting [10]), 90.3%. For the same molecule, in assay [2], the Her2 level was 83.5% (inactive). Further, the differential viability (reversal) in assay [6] (H69AR cells + 2 uM doxorubicin) is -1.53% (inactive). Further, the inhibition in assay [7] was -2.76% (inactive); in assay [8] it was -0.48% (inactive).

In the case of `COc1ccccc1CN1CCCC(C(=O)N(C)Cc2ccccc2)C1` (stereo not given), the viability in assay [1] was 70%; in assay [3] it was 70% (inactive); in assay [4] it was 99.1% (inactive); in assay [5], 81.1% (inactive); in assay [6] (setting [9]), 77.4%; in assay [6] (setting [10]) it was 81.1%. Also, the Her2 level in assay [2] is 116% (inactive). For the same molecule, the differential viability (reversal) in assay [6] (H69AR cells + 2 uM doxorubicin) is 3.71% (inactive). The figures for the inhibition in assay [7] and in assay [8] were -0.77% (inactive) and 5% (inactive), respectively.

With `O=c1c2c(nc3nc(COc4ccccc4)[nH]n13)CCC2`, the viability is 103% in assay [1]; 103% (inactive) in assay [3]; 99.5% (inactive) in assay [4]; 101% (inactive) in assay [5]; 90.2% in assay [6] (setting [9]); 101% in assay [6] (setting [10]). In addition, in assay [2], the Her2 level was 103% (inactive). Further, in assay [6] (H69AR cells + 2 uM doxorubicin), the differential viability (reversal) was 10.9% (inactive). Besides, the inhibition is -4.8% (inactive) in assay [7] and 3.23% (inactive) in assay [8].

In the case of `Cc1ccc(NCC(O)C(O)C(O)CO)cc1C` (stereo not given), the viability in assay [1] is 113%; in assay [3], 113% (inactive); in assay [4] it was 93.4% (inactive); in assay [5], 94.3% (inactive); in assay [6] (setting [9]), 96.6%; in assay [6] (setting [10]), 94.3%. Moreover, in assay [2], the Her2 level was 104% (inactive). Further, in assay [6] (H69AR cells + 2 uM doxorubicin), the differential viability (reversal) was -2.34% (inactive). Also, the inhibition in assay [7] is -6.93% (inactive); in assay [8], -8.1% (inactive).

Consider `COC(=O)c1ccccc1S(=O)(=O)N(CCCN1CCOCC1)Cc1cccs1`, for which the viability in assay [1] is 111%; in assay [3] it was 111% (inactive); in assay [4], 91.8% (inactive); in assay [5] it was 89.2% (inactive); in assay [6] (setting [9]), 90.2%; in assay [6] (setting [10]), 89.2%. For the same molecule, in assay [2], the Her2 level is 110% (inactive). For the same molecule, in assay [6] (H69AR cells + 2 uM doxorubicin), the differential viability (reversal) is -0.97% (inactive). Also, the inhibition in assay [7] was -1.45% (inactive); in assay [8], 5.4% (inactive).

Regarding `COc1cc2c(c(OC)c1)C(c1ccncc1)CC(=O)N2` (stereo not given), the viability was 89% in assay [1]; 89% (inactive) in assay [3]; 91.7% (inactive) in assay [4]; 111% (inactive) in assay [5]; 89.8% in assay [6] (setting [9]); 111% in assay [6] (setting [10]). The Her2 level in assay [2] is 96.5% (inactive). Besides, in assay [6] (H69AR cells + 2 uM doxorubicin), the differential viability (reversal) was 21.4% (inactive). The figures for the inhibition in assay [7] and in assay [8] were 1.73% (inactive) and -5.57% (inactive), respectively.

Regarding `CCOC(=O)c1c(C)[nH]c(C)c1C(=O)COc1ccc(NC(=O)c2ccco2)cc1`, the viability was 88.5% in assay [1]; 88.5% (inactive) in assay [3]; 91.8% (inactive) in assay [4]; 86.9% (inactive) in assay [5]; 93.8% in assay [6] (setting [9]); 86.9% in assay [6] (setting [10]). For the same molecule, the Her2 level in assay [2] was 102% (inactive). Also, the differential viability (reversal) in assay [6] (H69AR cells + 2 uM doxorubicin) was -6.89% (inactive). Also, the inhibition in assay [7] is -1.43% (inactive); in assay [8], 3.65% (inactive).

In the case of `COc1ccc(OCc2cccc(C(=O)O)c2)cc1`, the viability was 105% in assay [1]; 105% (inactive) in assay [3]; 75.7% (inactive) in assay [4]; 88.1% (inactive) in assay [5]; 81% in assay [6] (setting [9]); 88.1% in assay [6] (setting [10]). For the same molecule, in assay [2], the Her2 level was 78.5% (inactive). For the same molecule, in assay [6] (H69AR cells + 2 uM doxorubicin), the differential viability (reversal) was 7.06% (inactive). The inhibition was -4.47% (inactive) in assay [7] and 0.91% (inactive) in assay [8].

As for `O=C1CC(c2cccc(Cl)c2)CC(O)=C1C=NCCCO` (stereo not given), the viability in assay [1] was 102%; in assay [3], 102% (inactive); in assay [4], 83.7% (inactive); in assay [5] it was 103% (inactive); in assay [6] (setting [9]), 98.1%; in assay [6] (setting [10]) it was 103%. For the same molecule, in assay [2], the Her2 level was 90.5% (inactive). In addition, the differential viability (reversal) in assay [6] (H69AR cells + 2 uM doxorubicin) was 4.62% (inactive). Besides, the results for the inhibition in assay [7] and in assay [8] were -6.27% (inactive) and -0.33% (inactive), respectively.

Turning to `Fc1ccccc1-c1nc(NCCCN2CCOCC2)c2ccccc2n1`, the viability in assay [1] was 94%; in assay [3], 94% (inactive); in assay [4], 85.6% (inactive); in assay [5], 72.2% (inactive); in assay [6] (setting [9]), 79.9%; in assay [6] (setting [10]), 72.2%. In addition, the Her2 level in assay [2] was 107% (inactive). In addition, the differential viability (reversal) in assay [6] (H69AR cells + 2 uM doxorubicin) is -7.69% (inactive). Also, the inhibition in assay [7] is -0.68% (inactive); in assay [8], 9.21% (inactive).

As for `Cc1nc2ccccn2c1P(=O)(N1CCCCC1)N1CCCCC1`, the viability is 92.5% in assay [1]; 92.5% (inactive) in assay [3]; 117% (inactive) in assay [4]; 91% (inactive) in assay [5]; 89.3% in assay [6] (setting [9]); 91% in assay [6] (setting [10]). Besides, in assay [2], the Her2 level was 112% (inactive). For the same molecule, the differential viability (reversal) in assay [6] (H69AR cells + 2 uM doxorubicin) is 1.72% (inactive). The inhibition in assay [7] was -2.93% (inactive); in assay [8], 0% (inactive).

With `O=C(CSc1ncnc2c1oc1ccccc12)Nc1ccccc1F`, the viability in assay [1] is 96.5%; in assay [3], 96.5% (inactive); in assay [4], 72% (inactive); in assay [5], 90.5% (inactive); in assay [6] (setting [9]), 83.1%; in assay [6] (setting [10]), 90.5%. In addition, the Her2 level in assay [2] was 101% (inactive). Also, the differential viability (reversal) in assay [6] (H69AR cells + 2 uM doxorubicin) was 7.33% (inactive). Besides, the inhibition is -2.27% (inactive) in assay [7] and -1.33% (inactive) in assay [8].

In the case of `O=c1[nH]c(CN2CCN(Cc3ccccc3)CC2)nc2sc3c(c12)CCC3`, the viability is 96% in assay [1]; 96% (inactive) in assay [3]; 98.9% (inactive) in assay [4]; 87.9% (inactive) in assay [5]; 87.3% in assay [6] (setting [9]); 87.9% in assay [6] (setting [10]). The Her2 level in assay [2] is 87.5% (inactive). Further, the differential viability (reversal) in assay [6] (H69AR cells + 2 uM doxorubicin) is 0.67% (inactive). Also, the inhibition was -4.86% (inactive) in assay [7] and 2.06% (inactive) in assay [8].

In the case of `N#Cc1c(NC(=O)CSc2nc(N)cc(=O)[nH]2)sc2c1CCCCCC2`, the viability in assay [1] was 104%; in assay [3] it was 104% (inactive); in assay [4], 59.9% (inactive); in assay [5], 91.5% (inactive); in assay [6] (setting [9]), 86.1%; in assay [6] (setting [10]), 91.5%. Moreover, the Her2 level in assay [2] was 90% (inactive). Besides, the differential viability (reversal) in assay [6] (H69AR cells + 2 uM doxorubicin) was 5.43% (inactive). Moreover, the figures for the inhibition in assay [7] and in assay [8] were -0.66% (inactive) and -10% (inactive), respectively.
